Test results as given in ChEMBL document CHEMBL3124902, “Homoisoflavonoids as potential imaging agents for β-amyloid plaques in Alzheimer's disease” (Eur J Med Chem, 2014).
pKi: −log10 of the molar value. Values belong to the compound of their own block, whether it stands above or below them. Activity calls are given as the source filed them. No cut-off for these calls is given here.

Key:
[1] = molecular target: T1, Amyloid-beta precursor protein (Homo sapiens, UniProt P05067); experiment: Displacement of [125I]IMPY from amyloid beta (1 to 40) (unknown origin) after 2 hrs by gamma counting analysis
T1 sequence (P05067 whole entry): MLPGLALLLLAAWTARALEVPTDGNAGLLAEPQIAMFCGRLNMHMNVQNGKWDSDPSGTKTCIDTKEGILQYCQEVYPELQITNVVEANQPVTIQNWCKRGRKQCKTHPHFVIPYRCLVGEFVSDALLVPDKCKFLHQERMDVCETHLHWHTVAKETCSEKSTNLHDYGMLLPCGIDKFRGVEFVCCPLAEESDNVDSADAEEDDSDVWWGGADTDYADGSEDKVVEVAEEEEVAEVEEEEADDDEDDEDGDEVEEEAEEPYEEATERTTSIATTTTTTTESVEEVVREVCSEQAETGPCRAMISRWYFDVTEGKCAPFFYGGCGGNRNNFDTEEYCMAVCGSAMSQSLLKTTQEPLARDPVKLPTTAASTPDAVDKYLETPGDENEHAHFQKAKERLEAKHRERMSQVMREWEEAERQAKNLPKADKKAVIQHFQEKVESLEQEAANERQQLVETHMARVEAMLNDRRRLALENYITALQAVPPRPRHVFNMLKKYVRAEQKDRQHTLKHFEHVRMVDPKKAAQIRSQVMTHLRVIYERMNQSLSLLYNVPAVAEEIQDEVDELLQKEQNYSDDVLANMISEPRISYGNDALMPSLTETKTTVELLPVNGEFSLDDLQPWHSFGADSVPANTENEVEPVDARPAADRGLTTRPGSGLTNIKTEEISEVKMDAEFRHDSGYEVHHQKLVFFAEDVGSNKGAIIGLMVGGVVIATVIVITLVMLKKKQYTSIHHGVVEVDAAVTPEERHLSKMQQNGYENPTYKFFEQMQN
Procedure, shortened: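 Incubation was 2 h at 37 °C. Bound and free fractions were separated by filtration through GF/B filters, followed by ice-cold PBS washes and counting. IC50 came from displacement curves of three independent experiments, done in duplicate. Ki was obtained by Cheng-Prusoff.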

[2] = molecular target: T1, Amyloid-beta precursor protein; experiment: Binding affinity to beta amyloid-containing senile plaques of Alzheimer's disease patient at 50 uM after 20 mins by thioflavin-S staining-based fluorescence microscopic analysis
Procedure, shortened: (§1)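 Paraffin sections of postmortem AD brain were dewaxed in xylene, passed through graded ethanol, then rinsed in water and 0.01 M PBS at pH 7.4. Sections were immersed in cold ligand (50 in 30% EtOH/0.1 M PBS) for 20 min and differentiated in 50% EtOH for 10 min. Adjacent sections were stained with ThS (1%, 5 min) and differentiated in 70% EtOH. Sections were then PBS-washed, mounted in 80% glycerin and imaged by fluorescence microscopy.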

[3] = molecular target: Microtubule-associated protein tau (Homo sapiens) (UniProt P10636); experiment: Binding affinity to hyperphosphorylated tau protein-containing neurofibrillary tangles of Alzheimer's disease patient at 50 uM after 20 mins by thioflavin-S staining-based fluorescence microscopic analysis; procedure, shortened: as §1
Sequence of Microtubule-associated protein tau (Homo sapiens) (P10636 whole entry): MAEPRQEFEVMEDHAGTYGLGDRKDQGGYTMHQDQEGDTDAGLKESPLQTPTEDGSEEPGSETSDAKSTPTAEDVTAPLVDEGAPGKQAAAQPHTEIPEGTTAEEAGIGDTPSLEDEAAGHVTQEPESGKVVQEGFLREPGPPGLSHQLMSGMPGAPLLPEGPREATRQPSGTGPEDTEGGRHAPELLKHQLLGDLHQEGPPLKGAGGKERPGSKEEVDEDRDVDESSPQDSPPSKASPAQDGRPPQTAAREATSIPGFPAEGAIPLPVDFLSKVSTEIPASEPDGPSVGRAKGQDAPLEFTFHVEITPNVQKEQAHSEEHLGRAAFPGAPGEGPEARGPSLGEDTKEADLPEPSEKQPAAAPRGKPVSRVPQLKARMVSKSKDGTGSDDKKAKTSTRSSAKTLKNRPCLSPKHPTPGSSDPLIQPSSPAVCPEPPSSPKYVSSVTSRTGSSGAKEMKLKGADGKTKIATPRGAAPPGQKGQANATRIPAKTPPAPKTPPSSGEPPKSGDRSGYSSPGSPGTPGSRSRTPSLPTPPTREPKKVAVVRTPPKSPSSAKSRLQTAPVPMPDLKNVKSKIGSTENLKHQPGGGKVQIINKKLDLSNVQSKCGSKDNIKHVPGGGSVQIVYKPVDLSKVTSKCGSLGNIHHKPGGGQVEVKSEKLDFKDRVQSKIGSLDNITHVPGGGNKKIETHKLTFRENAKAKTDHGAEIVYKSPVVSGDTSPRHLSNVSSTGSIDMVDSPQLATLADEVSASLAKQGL

Brain [4] = experiment: Ratio of drug level in ICR mouse brain measured at 60 mins to drug level in ICR mouse brain measured at 2 mins; type: ADME; conditions: in vivo
Procedure, shortened: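 Brain uptake (%ID/g) at 60 min was divided by uptake at 2 min after intravenous injection into normal ICR mice, n=5 per time point. Brain radioactivity was gamma counted and normalised to a 1% injected-dose standard.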

Kidney [5] = experiment: Biodistribution in ICR mouse kidney at 2 uCi, iv measured at 2 hrs by gamma counting analysis; type: ADME, organism-based; conditions: in vivo
Procedure, shortened: (§2)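 The radioiodinated ligand was given intravenously to normal ICR mice, n=5 per time point. Mice were euthanized at 2, 10, 30, 60 and 120 min, and organs were removed and weighed. Radioactivity was gamma counted. %ID/g was calculated as counts per gram of tissue divided by counts of 1% of the injected dose, taken from a 100-fold diluted aliquot.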

Lung [6] = experiment: Biodistribution in ICR mouse lung at 2 uCi, iv measured at 2 hrs by gamma counting analysis; type: ADME, organism-based; conditions: in vivo; procedure, shortened: as §2
Spleen [7] = experiment: Biodistribution in ICR mouse spleen at 2 uCi, iv measured at 2 hrs by gamma counting analysis; type: ADME, organism-based; conditions: in vivo; procedure, shortened: as §2
Liver [8] = experiment: Biodistribution in ICR mouse liver at 2 uCi, iv measured at 2 hrs by gamma counting analysis; type: ADME, organism-based; conditions: in vivo; procedure, shortened: as §2
Heart [9] = experiment: Biodistribution in ICR mouse heart at 2 uCi, iv measured at 2 hrs by gamma counting analysis; type: ADME, organism-based; conditions: in vivo; procedure, shortened: as §2
Brain [10] = experiment: Biodistribution in ICR mouse brain at 2 uCi, iv measured at 2 hrs by gamma counting analysis; type: ADME, organism-based; conditions: in vivo; procedure, shortened: as §2
Blood [11] = experiment: Biodistribution in ICR mouse blood at 2 uCi, iv measured at 2 hrs by gamma counting analysis; type: ADME, organism-based; conditions: in vivo; procedure, shortened: as §2
Kidney [12] = experiment: Biodistribution in ICR mouse kidney at 2 uCi, iv measured at 1 hr by gamma counting analysis; type: ADME, organism-based; conditions: in vivo; procedure, shortened: as §2
Lung [13] = experiment: Biodistribution in ICR mouse lung at 2 uCi, iv measured at 1 hr by gamma counting analysis; type: ADME, organism-based; conditions: in vivo; procedure, shortened: as §2
Spleen [14] = experiment: Biodistribution in ICR mouse spleen at 2 uCi, iv measured at 1 hr by gamma counting analysis; type: ADME, organism-based; conditions: in vivo; procedure, shortened: as §2
Liver [15] = experiment: Biodistribution in ICR mouse liver at 2 uCi, iv measured at 1 hr by gamma counting analysis; type: ADME, organism-based; conditions: in vivo; procedure, shortened: as §2
Heart [16] = experiment: Biodistribution in ICR mouse heart at 2 uCi, iv measured at 1 hr by gamma counting analysis; type: ADME, organism-based; conditions: in vivo; procedure, shortened: as §2
Brain [17] = experiment: Biodistribution in ICR mouse brain at 2 uCi, iv measured at 1 hr by gamma counting analysis; type: ADME, organism-based; conditions: in vivo; procedure, shortened: as §2
Blood [18] = experiment: Biodistribution in ICR mouse blood at 2 uCi, iv measured at 1 hr by gamma counting analysis; type: ADME, organism-based; conditions: in vivo; procedure, shortened: as §2
Kidney [19] = experiment: Biodistribution in ICR mouse kidney at 2 uCi, iv measured at 30 mins by gamma counting analysis; type: ADME, organism-based; conditions: in vivo, 0.5 h; procedure, shortened: as §2
Lung [20] = experiment: Biodistribution in ICR mouse lung at 2 uCi, iv measured at 30 mins by gamma counting analysis; type: ADME, organism-based; conditions: in vivo, 0.5 h; procedure, shortened: as §2
Spleen [21] = experiment: Biodistribution in ICR mouse spleen at 2 uCi, iv measured at 30 mins by gamma counting analysis; type: ADME, organism-based; conditions: in vivo, 0.5 h; procedure, shortened: as §2
Liver [22] = experiment: Biodistribution in ICR mouse liver at 2 uCi, iv measured at 30 mins by gamma counting analysis; type: ADME, organism-based; conditions: in vivo, 0.5 h; procedure, shortened: as §2
Heart [23] = experiment: Biodistribution in ICR mouse heart at 2 uCi, iv measured at 30 mins by gamma counting analysis; type: ADME, organism-based; conditions: in vivo, 0.5 h; procedure, shortened: as §2
Brain [24] = experiment: Biodistribution in ICR mouse brain at 2 uCi, iv measured at 30 mins by gamma counting analysis; type: ADME, organism-based; conditions: in vivo, 0.5 h; procedure, shortened: as §2
Blood [25] = experiment: Biodistribution in ICR mouse blood at 2 uCi, iv measured at 30 mins by gamma counting analysis; type: ADME, organism-based; conditions: in vivo, 0.5 h; procedure, shortened: as §2
Kidney [26] = experiment: Biodistribution in ICR mouse kidney at 2 uCi, iv measured at 10 mins by gamma counting analysis; type: ADME, organism-based; conditions: in vivo; procedure, shortened: as §2
Lung [27] = experiment: Biodistribution in ICR mouse lung at 2 uCi, iv measured at 10 mins by gamma counting analysis; type: ADME, organism-based; conditions: in vivo; procedure, shortened: as §2
Spleen [28] = experiment: Biodistribution in ICR mouse spleen at 2 uCi, iv measured at 10 mins by gamma counting analysis; type: ADME, organism-based; conditions: in vivo; procedure, shortened: as §2
Liver [29] = experiment: Biodistribution in ICR mouse liver at 2 uCi, iv measured at 10 mins by gamma counting analysis; type: ADME, organism-based; conditions: in vivo; procedure, shortened: as §2
Heart [30] = experiment: Biodistribution in ICR mouse heart at 2 uCi, iv measured at 10 mins by gamma counting analysis; type: ADME, organism-based; conditions: in vivo; procedure, shortened: as §2
Brain [31] = experiment: Biodistribution in ICR mouse brain at 2 uCi, iv measured at 10 mins by gamma counting analysis; type: ADME, organism-based; conditions: in vivo; procedure, shortened: as §2
Blood [32] = experiment: Biodistribution in ICR mouse blood at 2 uCi, iv measured at 10 mins by gamma counting analysis; type: ADME, organism-based; conditions: in vivo; procedure, shortened: as §2
Kidney [33] = experiment: Biodistribution in ICR mouse kidney at 2 uCi, iv measured at 2 mins by gamma counting analysis; type: ADME, organism-based; conditions: in vivo; procedure, shortened: as §2
Spleen [34] = experiment: Biodistribution in ICR mouse spleen at 2 uCi, iv measured at 2 mins by gamma counting analysis; type: ADME, organism-based; conditions: in vivo; procedure, shortened: as §2
Lung [35] = experiment: Biodistribution in ICR mouse lung at 2 uCi, iv measured at 2 mins by gamma counting analysis; type: ADME, organism-based; conditions: in vivo; procedure, shortened: as §2
Liver [36] = experiment: Biodistribution in ICR mouse liver at 2 uCi, iv measured at 2 mins by gamma counting analysis; type: ADME, organism-based; conditions: in vivo; procedure, shortened: as §2
Heart [37] = experiment: Biodistribution in ICR mouse heart at 2 uCi, iv measured at 2 mins by gamma counting analysis; type: ADME, organism-based; conditions: in vivo; procedure, shortened: as §2
Brain [38] = experiment: Biodistribution in ICR mouse brain at 2 uCi, iv measured at 2 mins by gamma counting analysis; type: ADME, organism-based; conditions: in vivo; procedure, shortened: as §2
Blood [39] = experiment: Biodistribution in ICR mouse blood at 2 uCi, iv measured at 2 mins by gamma counting analysis; type: ADME, organism-based; conditions: in vivo; procedure, shortened: as §2

Structure (SMILES): COc1ccc(/C=C2\COc3ccc(Br)cc3C2=O)cc1
pKi [1]: 8.00

Structure (SMILES): O=C1/C(=C/c2ccc(O)cc2)COc2ccc(Br)cc21
pKi [1]: 6.99

Structure (SMILES): O=C1/C(=C/c2ccccc2)COc2ccc(Br)cc21
pKi [1]: 6.98

Structure (SMILES): COc1cc(/C=C2\COc3ccc(Br)cc3C2=O)ccc1O
pKi [1]: 6.36

Structure (SMILES): CN(C)c1ccc(/C=C2\COc3ccc(Br)cc3C2=O)cc1
Activity [2]: Active
pKi [1]: 8.04
Activity [3]: inactive

Structure (SMILES): CN(C)c1ccc(/C=C2\COc3ccc([125I])cc3C2=O)cc1
Ratio (Brain [4]): 6.9%
Drug uptake (Kidney [5]): 1 % ID/g
Drug uptake (Lung [6]): 0.73 % ID/g
Drug uptake (Spleen [7]): 0.35 % ID/g
Drug uptake (Liver [8]): 1.05 % ID/g
Drug uptake (Heart [9]): 0.36 % ID/g
Drug uptake (Brain [10]): 0.1 % ID/g
Drug uptake (Blood [11]): 1.05 % ID/g
Drug uptake (Kidney [12]): 1.42 % ID/g
Drug uptake (Lung [13]): 0.99 % ID/g
Drug uptake (Spleen [14]): 0.4 % ID/g
Drug uptake (Liver [15]): 1.23 % ID/g
Drug uptake (Heart [16]): 0.49 % ID/g
Drug uptake (Brain [17]): 0.18 % ID/g
Drug uptake (Blood [18]): 1.22 % ID/g
Drug uptake (Kidney [19]): 3.36 % ID/g
Drug uptake (Lung [20]): 2.29 % ID/g
Drug uptake (Spleen [21]): 0.7 % ID/g
Drug uptake (Liver [22]): 2.07 % ID/g
Drug uptake (Heart [23]): 0.87 % ID/g
Drug uptake (Brain [24]): 0.32 % ID/g
Drug uptake (Blood [25]): 2.38 % ID/g
Drug uptake (Kidney [26]): 10.88 % ID/g
Drug uptake (Lung [27]): 4.87 % ID/g
Drug uptake (Spleen [28]): 1.27 % ID/g
Drug uptake (Liver [29]): 4.71 % ID/g
Drug uptake (Heart [30]): 1.87 % ID/g
Drug uptake (Brain [31]): 0.83 % ID/g
Drug uptake (Blood [32]): 3.87 % ID/g
Drug uptake (Kidney [33]): 17.89 % ID/g
Drug uptake (Spleen [34]): 2.54 % ID/g
Drug uptake (Lung [35]): 9.33 % ID/g
Drug uptake (Liver [36]): 13.57 % ID/g
Drug uptake (Heart [37]): 4.46 % ID/g
Drug uptake (Brain [38]): 2.61 % ID/g
Drug uptake (Blood [39]): 8.35 % ID/g

Structure (SMILES): COc1ccc(/C=C2\COc3ccc(Br)cc3C2=O)cc1OC
pKi [1]: 7.27

The remaining compounds from weak to strong by pKi [1], led by results:

pKi [1]: 6.84
Structure (SMILES): O=C1/C(=C/c2ccc(Br)cc2)COc2ccc(Br)cc21

pKi [1]: 6.97
Structure (SMILES): O=C1/C(=C/c2ccc([N+](=O)[O-])cc2)COc2ccc(Br)cc21

pKi [1]: 7.13
Structure (SMILES): COc1cccc(/C=C2\COc3ccc(Br)cc3C2=O)c1

pKi [1]: 7.20
Structure (SMILES): Nc1ccc(/C=C2\COc3ccc(Br)cc3C2=O)cc1

pKi [1]: 7.41
Structure (SMILES): COc1cc(/C=C2\COc3ccc(Br)cc3C2=O)cc(OC)c1

pKi [1]: 7.59
Structure (SMILES): CN(C)c1ccc(/C=C2\COc3ccc(Br)cc3C2=O)cc1Br
